Hits are enriched below; roughly 2.7% of the tested compounds scored in any of these assays.
OXTR potentiator: potentiates the human oxytocin receptor response | 320,000 compounds, 0.061% hits | P30559 | CHO-OTR cells, Fluo-8 calcium fluorescence, potentiator mode; 0% = oxytocin EC15, 100% = EC100 | AID 2445 | activation, % at 3 µM;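 active = activation above that plate's cutoff, the mean activation of tested compounds plus 3 SD, cut at about 6.6% in these data, passing the limit was not always enough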
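System: human OTR in CHO cells; Also added: sub-maximal oxytocin, roughly EC15; Timing: compound 6 min at room temperature before oxytocin, 100 s read; Technique: Fluo-8 intracellular calcium fluorescence, ex 470-495, em 515-575 nm; Controls: oxytocin EC15 low and EC100 high; Replication: singlicate.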
V1aR counter: activates human V1a receptor in oxytocin agonist counter-screen | 320,000 compounds, 0.25% hits | CHO-V1R cells, Fluo-8 calcium fluorescence, agonist mode; 0% DMSO, 100% 3 nM vasopressin | P37288 | AID 2797 | activation, % at 3 µM;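 active = activation above the mean activation of all tested compounds plus 3 SD, per screening run, cut at about 20% in these data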;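 also: signal is peak over basal fluorescence ratio across a 100 second FLIPR read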
CHO parental Ca: signal in parental CHO cells, OX1R antagonist counter-screen | parental CHO-K1, ATP-induced calcium, Fluo-8 fluorescence | inhibition, % at 5.6 µM | 330,000 compounds, 0.63% hits;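 active = inhibition above that plate's mean sample inhibition plus 3 SD, cut at about 26% in these data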
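Assay system: untransfected parental CHO cell line. Also added: ATP agonist challenge. Dosing: one dose, 5.6 µM nominal. Measured by: Fluo-8 fluorescence. Read-out: % inhibition. Benchmarks: ATP wells versus no-ATP DMSO wells. Repeats: no replicates.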
OXTR ag: human OXTR agonism; activation, % at 3 µM; P30559; 320,000 compounds, 0.32% hits; CHO-OTR cells, Fluo-8 calcium fluorescence; normalized: DMSO 0%, oxytocin 100%;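 active = activation above the mean of all tested compounds plus 3 SD, cutoff set per screening run, cut at about 20% in these data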;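 also: peak over basal fluorescence ratio from a 100 s FLIPR kinetic read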
OX1R antag-1: antagonists of human orexin 1 receptor; AID 434989; inhibition, % at 5 µM; O43613; CHO/OX1R cells, Fluo-8 calcium fluorescence, orexin A; 330,000 compounds, 0.43% hits;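 active = inhibition above its plate's threshold, mean inhibition of all tested compounds on the plate plus 3 SD, cut at about 37% in these data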
Target sequence (O43613 whole entry, looked up): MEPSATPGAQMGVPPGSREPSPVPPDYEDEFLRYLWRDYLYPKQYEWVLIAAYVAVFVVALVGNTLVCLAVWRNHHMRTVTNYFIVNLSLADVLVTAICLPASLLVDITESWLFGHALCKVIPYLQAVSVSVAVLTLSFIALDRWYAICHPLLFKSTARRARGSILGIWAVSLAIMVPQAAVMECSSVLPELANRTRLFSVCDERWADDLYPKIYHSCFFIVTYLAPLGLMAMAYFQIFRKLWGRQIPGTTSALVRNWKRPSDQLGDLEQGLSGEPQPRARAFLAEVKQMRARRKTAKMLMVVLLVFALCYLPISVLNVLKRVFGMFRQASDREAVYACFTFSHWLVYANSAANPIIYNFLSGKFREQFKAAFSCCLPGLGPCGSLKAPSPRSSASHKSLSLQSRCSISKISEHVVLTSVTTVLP
OX1R antag-2: antagonists of human orexin 1 receptor (OX1R); OX1R-expressing cells, FRET antagonist read-out; O43613; inhibition, % at 6.6 µM; 330,000 compounds, 1.8% hits; AID 485270; in the data active = inhibition mostly above about 38%, no sharp cut-off; inactive = mostly below about 40%
A number is an active result; i = inactive; nt = no result shown.

SMILES	OXTR potentiator	V1aR counter	CHO parental Ca	OXTR ag	OX1R antag-1	OX1R antag-2
O=c1cc(-c2ccccc2Cl)oc2c(NS(=O)(=O)c3cccs3)ccc(O)c12	i	i	i	i	i	73
CCCCN(C(=O)c1ccc(-c2ccc([N+](=O)[O-])cc2)o1)c1c(N)n(CCCC)c(=O)[nH]c1=O	i	i	i	i	i	i
CCOC(=O)C1CCN(C(=O)COC(=O)c2ccc([N+](=O)[O-])o2)CC1	i	i	i	i	i	33
CC12CCC(c3c(C(=O)O)nn(-c4ccccc4)c31)C2(C)C (centres undefined)	i	i	i	i	i	41
COc1ccccc1C(=O)NCCC(=O)N1CCN(c2cccc(C(F)(F)F)c2)CC1	i	i	i	i	i	i
O=CC1=C(c2ccccc2)Oc2ccccc2O1	i	i	i	i	i	i
Cn1c(SCC2CCCO2)nnc1-c1ccc([N+](=O)[O-])cc1 (centres undefined)	i	i	i	i	i	41
Cc1cc(C)cc(NC(=O)c2cc(C)n(Cc3cccs3)c2C)c1	i	i	59	i	i	i
O=C(c1ccccc1NS(=O)(=O)c1ccc([N+](=O)[O-])cc1[N+](=O)[O-])N1O[C@@H]2C=C[C@H]1C2	nt	nt	i	nt	i	46
CC(=O)Nc1ccc(OCC(=O)Nc2ccc(Cl)c(S(=O)(=O)N3CCOCC3)c2)cc1	i	i	29	i	54	i
COCCN(CC(=O)Nc1cccc(C)c1C)C(=O)Cc1sc(C)nc1-c1ccc(F)cc1	i	i	i	i	i	i
C=CCN1C(=O)c2ccc(C(=O)OCC(=O)N(CC)C3CCS(=O)(=O)C3)cc2C1=O (centres undefined)	i	i	i	i	i	42
O=C(NC(=S)Nc1ccccc1Cl)c1cncc(Br)c1	i	i	i	i	i	i
COC(=O)c1ccc(SCC(=O)N2CCC(C)CC2)c([N+](=O)[O-])c1	i	i	i	i	i	i
CCCn1c(SCC(=O)Nc2ccc(F)c(Cl)c2)nc(O)cc1=O	i	i	30.5	i	i	i
CN(c1cccc(NC(=O)c2ccc(N(C)S(=O)(=O)c3ccccc3)cc2)c1)S(C)(=O)=O	i	i	62.1	i	67.4	i
Cc1cc(OCC(=O)Nc2ccncc2)ccc1Br	i	i	40.9	i	47.6	i
CCN(CC)c1ccc2cc(C=O)c(=O)oc2c1	i	88	50	110	i	116
O=c1c2ccccc2sc2ccc(NCCCN3CCOCC3)cc12	i	i	i	i	i	i
Cc1cc(C)c(O)c(-c2cc(C(=O)Nc3cccnc3)[nH]n2)c1	i	i	i	i	i	44
CN(CC(=O)NCc1ccccc1)CC(=O)Nc1ccc(Cl)c(C(F)(F)F)c1	i	21	i	23	i	i
O=C(O)c1ccc(S(=O)(=O)N2CCC(NC(=O)C3CCCCC3)CC2)cc1	i	i	i	i	i	i
Oc1c(Br)cc(Br)cc1C=Nc1cccc2ncccc12	i	i	i	i	i	54
Cn1cccc1/C=N/NC(=O)c1sc2ccccc2c1Cl	i	i	i	i	i	74
COC(=O)c1ccc(OCC(=O)c2ccccc2OC)cc1	i	i	i	i	i	45
SMILES	OXTR potentiator	V1aR counter	CHO parental Ca	OXTR ag	OX1R antag-1	OX1R antag-2
Cc1ccc(NS(=O)(=O)c2ccc(C(=O)N3CC(C)CC(C)C3)cc2)cc1 (centres undefined)	i	42.9	63.9	69.4	63.5	i
CC(=O)Nc1ccc(-c2csc(NC(=O)c3ccc(C)o3)n2)cc1	i	i	i	i	i	i
CCn1c(SCC(=O)Nc2nc(C)c(C)s2)nc2cccnc21	i	i	i	i	i	75
O=c1oc2c3c4c(cc2c2c1CCC2)OCCN4CCC3	i	i	i	i	i	59
COc1ccc(-c2oc3ccc(-c4cc(OC)c(OC)c(OC)c4)cc3c2C#Cc2ccccn2)cc1	i	i	i	i	i	i
NS(=O)(=O)c1ccc(NC(=O)COc2ccc(C(=O)c3ccc(F)cc3)cc2)cc1	i	i	34	i	i	i
COCCNC(=O)C(c1ccc(F)cc1)N(CCOC)C(=O)CCC(=O)Nc1ccccn1 (centres undefined)	i	i	i	i	i	i
COCCNc1ccc(S(=O)(=O)N2CCCC2)cc1[N+](=O)[O-]	i	i	i	i	i	i
CCC(C)[C@H](NC(=O)[C@H](Cc1ccccc1)n1c(=O)[nH]c2ccccc2c1=O)C(=O)NCC1CCC(C(=O)O)CC1 (some centres undefined)	i	i	i	i	i	i
Cc1ccc2nc(NC(=O)C3CCN(C(=O)c4ccc(F)cc4)CC3)sc2c1	i	i	i	i	i	i
O=C1NC2(Nc3ccccc31)C(=O)Nc1ccc(Br)cc12 (centres undefined)	i	i	i	i	i	i
COc1ccc(CCNC(=O)C(=O)NCC2OCCN2S(=O)(=O)c2ccc3c(c2)OCCO3)cc1OC (centres undefined)	i	i	i	i	i	i
CCOC(=O)c1cc2c(=O)n3cccc(C)c3nc2n(CCCOC)c1=NC(=O)c1cccnc1	i	i	i	i	i	i
O=C1C=C(N2CCOCC2)c2ccccc2C1=O	i	i	i	i	i	63.8
Cc1cc(/C=N/Nc2nc(N)ncc2[N+](=O)[O-])c(C)n1-c1ccccc1F	i	i	i	i	i	44
C#CCSc1nnc(-c2ccc(OC)cc2)o1	i	i	i	i	i	i
C/C(CCC(=O)O)=N/Nc1ccc([N+](=O)[O-])cc1[N+](=O)[O-]	i	i	i	i	i	63.5
CCOc1ccccc1N(CC(=O)Nc1cccc(OC)c1)S(=O)(=O)c1ccccc1	i	i	i	i	i	i
Cc1noc(C)c1C(=O)Nc1cc(Cl)ccc1N1CCOCC1	i	i	i	i	i	i
O=C(NC(=S)NNC(=O)c1ccc(Cl)cc1Cl)c1cccnc1	i	i	i	i	i	i
CCOc1cc(CNCCc2ccc(S(N)(=O)=O)cc2)ccc1OCc1ccc(Cl)cc1	i	27	61	37	77	i
Oc1ccc2ccccc2c1/C=N/c1nccs1	i	i	i	i	i	i
O=c1c2ccccc2nc2c3ccccc3c(NCc3cccnc3)nn12	i	i	i	i	i	i
Nc1nnc(CCS(=O)(=O)c2ccc(Cl)cc2)s1	i	i	i	i	i	i
Cc1sc2nc3n(c(=O)c2c1C)CCCCC3	i	i	i	i	i	i
Cc1cc(OCC(=O)Nc2ccncc2)ccc1Cl	i	i	30	i	i	i

Screening data: PubChem BioAssay, The Scripps Research Institute Molecular Screening Center
